Series [1] can be described thus: Cytotoxicity against human CRL8799 cells assessed as cell survival at 20 to 100 uM after 72 hrs by neutral red dye assay. The format is cell-based. The settings on record: read-out: Survival. The gist of the method:
(§1)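 The non-tumoral lines were grown with 10% FBS plus penicillin/streptomycin, as monolayers at 37 °C in 5% CO2: CRL-8799 in MEG medium and CRL-11233 in BEGM. Compounds in DMSO (≤0.5% v/v final) were applied for 72 h. Survival was read by neutral red uptake against 0.5% DMSO solvent-treated controls, as the mean of triplicates.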

The subject of series [2] is T-24. Kind of series: Cytotoxicity against human T24 cells assessed as cell survival at 100 uM after 72 hrs by neutral red dye assay. The settings on record: T-24, 72 h, read-out: Survival. In kind it is functional. The procedure, abridged:
(§2)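 HT-29 and T-24 cells were grown in McCoy's medium and MDA-MB-231 in Leibovitz, each with 10% FBS plus penicillin/streptomycin, as monolayers at 37 °C in 5% CO2. Compounds in DMSO (≤0.5% v/v final) were applied for 72 h. Survival was read by neutral red uptake against 0.5% DMSO-treated cells, as the mean of triplicates.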

The test system of series [3] is HT-29. Kind of series: Cytotoxicity against human HT-29 cells assessed as cell survival at 100 uM after 72 hrs by neutral red dye assay. The conditions noted are these: HT-29, 72 h, read-out: Survival. In kind it is functional. The gist of the method:
as §2

In series [4] the test system is T-24. Kind of series: Cytotoxicity against human T24 cells after 72 hrs by neutral red dye assay. In kind it is functional, cell-based. The settings on record: T-24, 72 h. The procedure, abridged: (§3)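 Human tumour cells were grown as monolayers with 10% FBS and penicillin/streptomycin at 37 °C in 5% CO2 (HT-29 and T-24 in McCoy's, MDA-MB-231 in Leibovitz). They were exposed to compound in DMSO (≤0.5% v/v final) at screening concentrations of 20 and 100 μM for 72 h and read by neutral red uptake. Survival is relative to cells given DMSO only, in triplicate.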

Series [5] deals with T-24. Kind of series: Induction of apoptosis in human T24 cells assessed as DNA fragmentation after 48 hrs by ELISA relative to control. The format is functional. The procedure, abridged: (§4)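 DNA fragmentation was measured with the Cell Death Detection ELISA Plus kit after treatment of cultured tumour cells. The signal is expressed relative to untreated control cultures, which are set to 1.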
On the technique in general: An ELISA detects its analyte on a solid surface through an enzyme-linked reagent.

Series [6] deals with MDA-MB-231. Kind of series: Cytotoxicity against human MDA-MB-231 cells assessed as cell survival at 100 uM after 72 hrs by neutral red dye assay. The format is functional. The conditions noted are these: MDA-MB-231, 72 h, read-out: Survival. The procedure, abridged: as §2
Series [7] deals with HT-29. Briefly: Induction of apoptosis in human HT-29 cells assessed as DNA fragmentation after 48 hrs by ELISA relative to control. In kind it is functional. The gist of the method:
as §4

Series [8] relates to MDA-MB-231. Briefly: Cytotoxicity against human MDA-MB-231 cells after 72 hrs by neutral red dye assay. The format is functional, cell-based. The conditions noted are these: MDA-MB-231, 72 h. The gist of the method:
as §3

In series [9] the test system is T-24. Briefly: Induction of apoptosis in human T24 cells assessed as caspase3 activation at IC50 after 48 hrs by FACS analysis relative to control. In kind it is functional. The procedure, abridged:
(§5)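 Active caspase-3 was detected by flow cytometry with a FITC anti-active-caspase-3 antibody kit, with readings at 14, 24 and 48 h. Treated cells were compared with untreated control cells. Results are scored as (+) for an increase of about 50% and (++) for a larger rise.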
Background: A flow cytometer gives signals particle by particle.

Series [10] in a line: Cytotoxicity against human CRL11233 cells assessed as cell survival at 20 to 100 uM after 72 hrs by neutral red dye assay. In kind it is cell-based. The conditions noted are these: read-out: Survival. The procedure, abridged: as §1
Series [11] deals with HT-29. Kind of series: Cytotoxicity against human HT-29 cells after 72 hrs by neutral red dye assay. The format is functional, cell-based. The settings on record: HT-29, 72 h. The procedure, abridged:
as §3

In series [12] the test system is MDA-MB-231. Briefly: Induction of apoptosis in human MDA-MB-231 cells assessed as DNA fragmentation after 24 hrs by ELISA relative to control. The format is functional. The gist of the method: as §4
The test system of series [13] is HT-29. Kind of series: Induction of apoptosis in human HT-29 cells assessed as caspase3 activation at IC50 after 48 hrs by FACS analysis relative to control. In kind it is functional. The procedure, abridged: as §5
Series [14] concerns T-24. Kind of series: Cytotoxicity against human T24 cells after 48 hrs by neutral red dye assay. The format is functional, cell-based.
Series [15] relates to MDA-MB-231. Kind of series: Cytotoxicity against human MDA-MB-231 cells after 48 hrs by neutral red dye assay. In kind it is functional, cell-based.
The subject of series [16] is HT-29. Briefly: Cytotoxicity against human HT-29 cells after 48 hrs by neutral red dye assay. In kind it is functional, cell-based.

Calls of active or inactive are those of the source. The rule behind the calls is not given here.

This note sets out measurements from ChEMBL document CHEMBL1821616, “New insights into the structural requirements for pro-apoptotic agents based on 2,4-diaminoquinazoline, 2,4-diaminopyrido[2,3-d]pyrimidine and 2,4-diaminopyrimidine derivatives” (Eur J Med Chem, 2011).

The term IC50 denotes the midpoint of a concentration-inhibition curve. A lower IC50 goes with higher potency. For `CCCCCCNc1nc(SCCCC)nc2ncccc12`, the results for the viability at 72 h, up to 100 µM in series [1] and in series [10] were 95% and 99%, respectively. Also, the viability at 100 µM in [2], in [3] and in [6] was < 45% throughout. Moreover, the half-maximal inhibitory concentration (IC50) in [4] turned out to be 4.5 µM; in series [8], 1.2 µM; in [11], 2.8 µM. In addition, the “fold change (FC)” value in [5] was found to be 4.3; in [7], 6.4; in series [12], 9.3. Also, the Activity in [9] and in series [13] was 75% throughout.

For `CCSc1nc(NCCCO)c2cccnc2n1`, the half-maximal inhibitory concentration (IC50) result in [14], in series [15] and in [16] was “Not Active” each time.

As to `Brc1ccc(CCNc2nc(NCCc3ccc(Br)cc3)c3ccccc3n2)cc1`, the viability at 72 h, up to 100 µM in series [1] amounted to 11%; in series [10] it was 1%. The viability at 100 µM in [2], in [3] and in series [6] was < 45% in each case. The IC50 in series [4] is 3.32 µM; in series [8], 10.4 µM; in series [11] it was 3.47 µM. The result in series [5], in series [7] and in [12] was inactive. In addition, the Activity in series [9] and in series [13] was 50% in each case.

Consider `CCCCCSc1nc(NCCCC)c2cccnc2n1`, for which the half-maximal inhibitory concentration (IC50) result in series [14], in [15] and in series [16] was “Not Active” each time.

As to `c1ccc(CCCCNc2ccnc(NCCCCc3ccccc3)n2)cc1`, the IC50 result in series [14], in series [15] and in series [16] was “Not Active” throughout.

`CCCCCNc1nc(NCCCCC)c2ccccc2n1`: the viability at 72 h, up to 100 µM in [1] worked out at 4%; in series [10], 5%. Moreover, the viability at 100 µM in series [2], in [3] and in series [6] was < 45% throughout. In addition, the IC50 was 5.25 µM in [4], 3.13 µM in [8] and 3.57 µM in series [11]. Moreover, the “fold change (FC)” value is recorded as 1.8 in series [5], 1.7 in series [7] and 2.5 in series [12]. Moreover, the Activity in [9] worked out at 50%.

Consider `CCCCCNc1nc(SC(C)C)nc2ncccc12`, for which the viability at 72 h, up to 100 µM came to 100% in [1] and 66% in [10]. In addition, the viability at 100 µM in series [2], in series [3] and in series [6] was < 45% in each case. Further, the values for the IC50 in [4], in series [8] and in [11] were 7.9 µM, 5.6 µM and 25.2 µM, respectively. The “fold change (FC)” value in series [5] was 1.7; in series [7], 4.2; in [12], 2.2. Also, the Activity in series [9] is 50%; in series [13] it was 75%.

For `CCCCCNc1nc(SCCCC)nc2ncccc12`, the viability at 72 h, up to 100 µM stood at 84% in [1] and 76% in series [10]. Besides, the viability at 100 µM in [2], in series [3] and in series [6] was < 45% in each case. The figures for the concentration for half-maximal inhibition (IC50) in series [4], in series [8] and in series [11] were 8.9 µM, 6.3 µM and 12.6 µM, respectively. Further, the outcome in series [5] was inactive. The “fold change (FC)” value in series [7] was 1.9; in series [12], 1.7. Moreover, the Activity in series [9] amounted to 50%.

For the molecule `c1ccc(CNc2nc(NCc3ccccc3)c3ccccc3n2)cc1`, the viability at 72 h, up to 100 µM was 89% in [1] and 100% in series [10]. Besides, the viability at 100 µM in series [2], in [3] and in [6] was < 45% each time. For the same molecule, the IC50 in [4] is 5.96 µM; in [8], 1.79 µM; in series [11] it was 4.72 µM. The result in series [5] and in [12] was inactive. The “fold change (FC)” value in series [7] turned out to be 3.6. Further, the Activity in series [9] turned out to be 75%.

In the case of `CCCCCCCNc1nc(SCC)nc2ncccc12`, the viability at 72 h, up to 100 µM in series [1] was determined as 93%; in [10], 100%. Further, the viability at 100 µM in series [2], in series [3] and in series [6] was < 45% each time. In addition, the 50% inhibitory concentration (IC50) in series [4] is 5.3 µM; in series [8], 2.6 µM; in series [11], 19.9 µM. For the same molecule, the result in series [5] was inactive. The “fold change (FC)” value is listed as 2.4 in series [7] and 2.7 in [12]. The Activity in [9] is reported as 75%.

Turning to `OCCCNc1nc(NCCCO)c2cccnc2n1`, the IC50 result in series [14], in [15] and in [16] was “Not Active” throughout.

In the case of `c1ccc(CCNc2nc(NCCc3ccccc3)c3ccccc3n2)cc1`, the viability at 72 h, up to 100 µM in series [1] worked out at 92%; in series [10] it was 100%. In addition, the viability at 100 µM in series [2], in [3] and in series [6] was < 45% in each case. The IC50 came out at 2.86 µM in [4], 2.18 µM in [8] and 2.3 µM in [11]. For the same molecule, the outcome in series [5], in series [7] and in series [12] was inactive. The Activity in series [9] is 50%.

Consider `c1ccc(CCCNc2nc(NCCCc3ccccc3)c3ccccc3n2)cc1`, for which the viability at 72 h, up to 100 µM in series [1] came out at 87%; in [10] it was 2%. Moreover, the viability at 100 µM in series [2], in [3] and in series [6] was < 45% each time. In addition, the half-maximal inhibitory concentration (IC50) in series [4] was 3.45 µM; in series [8] it was 4.18 µM; in series [11], 2.2 µM. Besides, the result in series [5], in [7] and in [12] was inactive. The Activity in series [9] and in series [13] was 75% each time.

Regarding `c1ccc(CCCCNc2nc(NCCCCc3ccccc3)c3ccccc3n2)cc1`, the viability at 72 h, up to 100 µM is 6% in series [1] and 11% in series [10]. The viability at 100 µM in series [2], in [3] and in [6] was < 45% each time. Besides, the 50% inhibitory concentration (IC50) was found to be 11.9 µM in series [4], 1.22 µM in [8] and 3.78 µM in series [11]. Besides, the outcome in [5] and in series [12] was inactive. Further, the “fold change (FC)” value in [7] was found to be 2. In addition, the Activity in series [9] turned out to be 75%.

In the case of `c1ccc(CCNc2nc(NCCc3ccccc3)c3cccnc3n2)cc1`, the viability at 72 h, up to 100 µM in [1] and in series [10] was 0% throughout. In addition, the viability at 100 µM in series [2], in series [3] and in series [6] was < 45% each time. The 50% inhibitory concentration (IC50) turned out to be 8.1 µM in [4], 1.2 µM in series [8] and 2.5 µM in series [11]. The “fold change (FC)” value in series [5] worked out at 1.2; in [7], 9.2. In addition, the Activity in [9] came out at 75%; in [13], 50%. Also, the outcome in [12] was inactive.

Turning to `CCCCCNc1nc(SCC)nc2ncccc12`, the viability at 72 h, up to 100 µM turned out to be 88% in series [1] and 100% in [10]. For the same molecule, the viability at 100 µM in series [2], in series [3] and in series [6] was < 45% each time. Moreover, the IC50 in series [4] was 4.3 µM; in series [8], 1.3 µM; in series [11], 5.1 µM. In addition, the “fold change (FC)” value is on record as 3.6 in [5], 5 in series [7] and 6.6 in series [12]. The Activity in [9] came to 75%; in [13] it was 50%.
